Assay [1] concerns DU-145. As to the kind of experiment: Growth inhibition of human DU145 cells by MTT assay. It counts as functional.
The subject of assay [2] is HUVEC. Put plainly: Growth inhibition of HUVEC at 10 uM by MTT assay. The format is functional, cell-based. Particulars: Homo sapiens. In outline: (§1)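 MTT cell growth read-out, with SAHA as the positive control. GI50 values are means of three experiments. 10 μM was the concentration tested for scoring absence of activity.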
Assay [3] has as its system A-431. As to the kind of experiment: Growth inhibition of human A431 cells at 10 uM by MTT assay. It counts as functional, cell-based. In outline: as §1
Assay [4] concerns BGC-823. As to the kind of experiment: Growth inhibition of human BGC823 cells at 10 uM by MTT assay. The format is functional, cell-based. In short, it runs like this: as §1
(Tetrazolium dyes change colour on reduction, which living cells bring about.)

Assay [5] has as its target T1, Histone deacetylase 7 (Homo sapiens) (UniProt Q8WUI4).
T1 sequence (whole entry): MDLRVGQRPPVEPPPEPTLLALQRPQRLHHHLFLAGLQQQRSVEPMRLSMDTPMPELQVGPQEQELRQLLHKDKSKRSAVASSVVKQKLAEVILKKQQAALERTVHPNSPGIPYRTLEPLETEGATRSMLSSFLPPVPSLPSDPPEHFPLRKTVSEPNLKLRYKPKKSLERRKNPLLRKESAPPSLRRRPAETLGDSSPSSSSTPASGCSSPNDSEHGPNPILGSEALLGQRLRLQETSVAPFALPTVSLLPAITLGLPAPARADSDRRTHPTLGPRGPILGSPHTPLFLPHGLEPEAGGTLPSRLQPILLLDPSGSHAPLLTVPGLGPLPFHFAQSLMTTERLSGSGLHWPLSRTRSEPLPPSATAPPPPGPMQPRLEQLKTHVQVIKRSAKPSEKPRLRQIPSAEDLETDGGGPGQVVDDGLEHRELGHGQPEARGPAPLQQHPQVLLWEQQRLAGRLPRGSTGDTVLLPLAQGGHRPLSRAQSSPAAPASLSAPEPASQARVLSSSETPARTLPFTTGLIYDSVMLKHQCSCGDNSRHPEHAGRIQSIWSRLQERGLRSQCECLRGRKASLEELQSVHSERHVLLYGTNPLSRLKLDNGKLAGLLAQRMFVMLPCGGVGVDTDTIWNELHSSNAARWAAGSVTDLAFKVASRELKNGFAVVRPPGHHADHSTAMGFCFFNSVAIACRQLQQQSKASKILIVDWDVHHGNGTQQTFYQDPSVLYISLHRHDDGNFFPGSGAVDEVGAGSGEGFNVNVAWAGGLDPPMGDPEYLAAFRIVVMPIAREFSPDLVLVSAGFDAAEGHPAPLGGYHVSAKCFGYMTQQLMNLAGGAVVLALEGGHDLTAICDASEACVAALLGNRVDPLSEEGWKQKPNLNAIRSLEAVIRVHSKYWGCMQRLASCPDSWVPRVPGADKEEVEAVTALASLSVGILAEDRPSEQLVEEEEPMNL
As to the kind of experiment: Inhibition of human recombinant HDAC7 at 10 uM incubated for 10 mins prior to substrate addition measured after 60 mins by spectrophotometric analysis. In short, it runs like this: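 Enzyme IC50 values are means of three experiments, with SAHA run as the positive control. Absence of activity was judged at 10 μM.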

In assay [6] the target is Histone deacetylase 1 (Homo sapiens, UniProt Q13547). Put plainly: Inhibition of human recombinant HDAC1 incubated for 10 mins prior to substrate addition measured after 60 mins by spectrophotometric analysis.
Chain of Histone deacetylase 1 (Q13547 whole entry): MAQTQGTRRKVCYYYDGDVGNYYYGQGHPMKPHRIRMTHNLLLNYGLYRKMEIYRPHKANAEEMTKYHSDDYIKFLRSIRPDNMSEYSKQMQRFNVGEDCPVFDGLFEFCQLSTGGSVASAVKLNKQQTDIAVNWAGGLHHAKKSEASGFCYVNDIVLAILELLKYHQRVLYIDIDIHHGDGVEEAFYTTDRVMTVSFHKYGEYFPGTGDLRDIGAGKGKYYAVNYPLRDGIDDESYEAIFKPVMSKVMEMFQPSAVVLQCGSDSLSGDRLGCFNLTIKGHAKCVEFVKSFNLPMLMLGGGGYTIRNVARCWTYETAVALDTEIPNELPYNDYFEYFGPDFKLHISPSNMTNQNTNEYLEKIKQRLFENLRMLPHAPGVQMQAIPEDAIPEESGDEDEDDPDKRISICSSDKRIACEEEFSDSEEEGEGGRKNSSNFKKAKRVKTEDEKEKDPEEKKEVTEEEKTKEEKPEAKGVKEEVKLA
The test system of assay [7] is HeLa. As to the kind of experiment: Growth inhibition of human HeLa cells at 10 uM by MTT assay. It counts as functional, cell-based. In outline: as §1
Assay [8] concerns A549. As to the kind of experiment: Growth inhibition of human A549 cells at 10 uM by MTT assay. It counts as functional, cell-based. In outline: as §1
In assay [9] the test system is HT-1080. As to the kind of experiment: Growth inhibition of human HT1080 cells by MTT assay. The format is functional. In short, it runs like this: as §1
Assay [10] has as its system A-431. Put plainly: Growth inhibition of human A431 cells by MTT assay. It counts as functional.
Assay [11] deals with BGC-823. As to the kind of experiment: Growth inhibition of human BGC823 cells by MTT assay. The format is functional.
Assay [12] concerns DU-145. As to the kind of experiment: Growth inhibition of human DU145 cells at 10 uM by MTT assay. It counts as functional, cell-based. In short, it runs like this: as §1
The subject of assay [13] is HT-1080. As to the kind of experiment: Growth inhibition of human HT1080 cells at 10 uM by MTT assay. It counts as functional, cell-based. In short, it runs like this:
as §1

Here are results for 26 compounds from ChEMBL document CHEMBL2380293, “Design, synthesis, and biological evaluation of novel histone deacetylase 1 inhibitors through click chemistry” (Bioorg Med Chem Lett, 2013).

Each structure is given as a SMILES string. Calls of active or inactive are those of the source. The rule behind the calls is not given here.

Consider `CC(C)(C)c1ccc(Cn2cc(CCCCC(=O)NO)nn2)cc1`, for which the GI50 in assay [1] is 7.2 µM; in [9] (Homo sapiens, HT-1080), 7.37 µM. The “growth inhibition (GI)” value in assay [2], in assay [3], in assay [4], in assay [7] and in [8] was “inactive” in each case. Moreover, the inhibition result in [5] is “inactive”. For the same compound, the IC50 in assay [6] was 0.601 µM.
Take `N#Cc1ccc(Cn2cc(CCCCC(=O)NO)nn2)cc1`: the inhibition result in assay [5] is “inactive”. In addition, the IC50 in assay [6] turned out to be 0.701 µM.
Take `O=C(CCCCc1cn(Cc2ccccc2Cn2cc(CCCCC(=O)NO)nn2)nn1)NO`: the inhibition entry in [5] was “inactive”. In addition, the IC50 in [6] stood at 0.807 µM.
Take `O=C(CCCCc1cn(Cc2ccc(Oc3ccccc3)cc2)nn1)NO`: the GI50 turned out to be 4.49 µM in [1]; 9.03 µM in [10]; 7.77 µM in assay [11]; 7.69 µM in [9] (Homo sapiens, HT-1080). In addition, the inhibition result in assay [5] is “inactive”. The IC50 in assay [6] came to 0.122 µM. The “growth inhibition (GI)” value in [7] and in assay [8] was “inactive” each time.
As to `O=C(CCCCc1cn(Cc2ccc3ccccc3c2)nn1)NO`, the GI50 was found to be 7.23 µM in assay [1]; 5.68 µM in [10]; 6.64 µM in assay [11]; 4.61 µM in assay [9] (Homo sapiens, HT-1080). Besides, the “growth inhibition (GI)” value in assay [2], in [7] and in [8] was “inactive” each time. In addition, in [5], the inhibition result is “inactive”. In [6], the IC50 stood at 0.107 µM.
In the case of `O=C(CCCCc1cn(Cc2ccc(C(F)(F)F)cc2)nn1)NO`, the inhibition result in assay [5] was “inactive”. Moreover, the IC50 in assay [6] is 0.44 µM.
For `O=C(CCCCc1cn(Cc2cccc(Br)c2)nn1)NO`, the “growth inhibition (GI)” value in assay [12], in assay [2], in [3], in assay [4], in assay [7] and in [8] was “inactive” in each case. Besides, the inhibition result in assay [5] was “inactive”. The half-inhibitory concentration (IC50) in assay [6] came out at 0.396 µM. For the same compound, the GI50 in [9] (Homo sapiens, HT-1080) is 6.65 µM.
Consider `O=C(CCCCc1cn(Cc2ccc3c(c2)OCO3)nn1)NO`, for which the inhibition result in assay [5] is “inactive”. Moreover, the half-maximal inhibitory concentration (IC50) in assay [6] amounted to 1.9 µM.
Taken in the same sequence, the figures for `O=C(CCCCc1cn(Cc2ccccc2)nn1)NO` were “inactive” and 1.68 µM.
Taken in the same sequence, the figures for `Cc1ccc(Cn2cc(CCCCC(=O)NO)nn2)cc1` were “inactive” and 0.44 µM.
Turning to `COc1ccc(Br)c(Cn2cc(CCCCC(=O)NO)nn2)c1`, the GI50 amounted to 5.62 µM in assay [1] and 9.94 µM in [9] (Homo sapiens, HT-1080). The “growth inhibition (GI)” value in [2], in assay [3], in assay [4], in assay [7] and in assay [8] was “inactive” in each case. For the same compound, the inhibition result in assay [5] is “inactive”. In assay [6], the IC50 turned out to be 0.159 µM.
Turning to `O=C(CCCCc1cn(Cc2ccc(Br)cc2)nn1)NO`, the concentration for 50% growth inhibition (GI50) in [1] came out at 7.91 µM; in assay [10] it was 15.4 µM. The “growth inhibition (GI)” value in [4], in assay [7], in [13] and in assay [8] was “inactive” in each case. Moreover, the inhibition entry in assay [5] is “inactive”. Moreover, the IC50 in assay [6] was 1.6 µM.
In the case of `COc1ccc(Cn2cc(CCCCC(=O)NO)nn2)cc1`, the inhibition entry in [5] is “inactive”. In addition, the IC50 in assay [6] amounted to 1.85 µM.
In the case of `COc1cc(Br)c(Cn2cc(CCCCC(=O)NO)nn2)cc1OC`, the “growth inhibition (GI)” value in assay [12], in assay [2], in [4], in assay [7], in [13] and in assay [8] was “inactive” in each case. For the same compound, in assay [5], the inhibition result is “inactive”. In addition, in assay [6], the half-maximal inhibitory concentration (IC50) turned out to be 0.862 µM. In [10], halving of growth (GI50) required 17.3 µM.
`O=C(CCCCc1cn(Cc2ccccc2F)nn1)NO`: the inhibition result in [5] is “inactive”. Besides, the half-inhibitory concentration (IC50) in assay [6] turned out to be 1.36 µM.
On to `Cc1cc(C)cc(Cn2cc(CCCCC(=O)NO)nn2)c1`, for which the “growth inhibition (GI)” value in assay [12], in assay [2], in assay [3], in [4], in assay [7] and in assay [8] was “inactive” throughout. Besides, the inhibition entry in [5] is “inactive”. Also, the IC50 in assay [6] worked out at 0.269 µM. Also, the GI50 in assay [9] (Homo sapiens, HT-1080) was 8.65 µM.
Turning to `Cc1ccccc1Cn1cc(CCCCC(=O)NO)nn1`, the inhibition result in [5] was “inactive”. In assay [6], the IC50 is 1.05 µM.
The compound `O=C(CCCCCCC(=O)Nc1ccccc1)NO` [VORINOSTAT] returned a GI50 in assay [9] of 4.87 µM.
For the compound `O=C(CCCCc1cn(Cc2ccccn2)nn1)NO`, the inhibition entry in assay [5] is “inactive”. Also, the IC50 in assay [6] came out at 2.57 µM.
For `O=C(CCCCc1cn(Cc2ccc(Cl)cc2)nn1)NO`, in that order: “inactive” and 2.21 µM.
On to `O=C(CCCCc1cn(Cc2ccccc2Br)nn1)NO`, for which the “growth inhibition (GI)” value in assay [12], in assay [3], in [4], in [7], in assay [13] and in assay [8] was “inactive” throughout. For the same compound, in assay [5], the inhibition result is “inactive”. Further, the IC50 in assay [6] turned out to be 3.58 µM.
As for `O=C(CCCCc1cn(Cc2ccc3ccccc3n2)nn1)NO`, the GI50 is 4.06 µM in [1] and 10.2 µM in [9] (Homo sapiens, HT-1080). Besides, the “growth inhibition (GI)” value in [2], in assay [3], in assay [4], in assay [7] and in assay [8] was “inactive” each time. Also, the inhibition result in assay [5] was “inactive”. Further, the 50% inhibitory concentration (IC50) in assay [6] was 0.246 µM.
As to `O=C(CCCCc1cn(Cc2ccc(F)cc2)nn1)NO`, the inhibition entry in [5] was “inactive”. The IC50 in [6] amounted to 0.645 µM.
Turning to `O=C(CCCCc1cn(Cc2ccc(F)c(Cl)c2)nn1)NO`, the “growth inhibition (GI)” value in assay [12], in assay [2], in assay [4], in assay [7] and in [8] was “inactive” each time. Further, the inhibition result in assay [5] was “inactive”. In addition, the IC50 in [6] is 0.649 µM. This compound also had a GI50 in assay [9] (Homo sapiens, HT-1080) of 10.2 µM.
Turning to `O=C(CCCCc1cn(Cc2ccc(F)cc2F)nn1)NO`, in assay [5], the inhibition entry is “inactive”. In addition, the IC50 in assay [6] came to 1.22 µM.
For the compound `COc1cc(Cn2cc(CCCCC(=O)NO)nn2)cc(OC)c1`, the GI50 was 7.89 µM in assay [1]; 6.8 µM in assay [10]; 8.04 µM in assay [9] (Homo sapiens, HT-1080). Also, the “growth inhibition (GI)” value in [2], in assay [4], in assay [7] and in assay [8] was “inactive” each time. In addition, in assay [5], the inhibition entry is “inactive”. In assay [6], the IC50 stood at 0.252 µM.

In general, GI50 refers to the concentration that inhibits growth by half. For orientation: IC50 means the concentration that gives 50% inhibition.
